# Screens: PubChem, several laboratories
# HSF-1 act = HSF-1 activators, primary screen, NIH3T3-HGL cells, MG132 stress, luminescence, single point | NIH3T3-HGL HSF-1 luciferase reporter, 8 h; 100% = twice DMSO control signal | activation, % at 9 µM | 300,000 compounds, 1.7% hits;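 active = mean replicate activation of at least 50% with a set share of replicates each reaching 50%; inconclusive = only one of those two conditions met; inactive = mean below 50% and too few replicates reaching it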
# Hep lipid drop = inhibitors of hepatocyte lipid droplet formation, primary screen, imaging, high-throughput imaging, BODIPY stain; AML12 mouse hepatocytes, oleate lipid droplets; inhibition, % at 6.5 µM; 240,000 compounds, 0.4% hits;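 active = lipid droplet intensity inhibited by at least 50%, with more than 500 cells counted; inconclusive = wells with under 300 cells, treated as cytotoxic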
#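 Assay system: AML12 hepatocytes (mouse); Probe or stimulus: oleic acid at 100 µM to induce lipid droplet formation; Dosing: compound at 6.5 µM only; Schedule: compound with oleate, overnight; Detection: fluorescence imaging, 20x objective, two fields per well; Measure: % inhibition of lipid droplet signal.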
# CHT PAM = CHT positive allosteric modulators, primary screen, cell-based, membrane potential dye, choline EC20; B-score at 10 µM; AID 488977, 2010; 310,000 compounds, 0.49% hits; CHT-expressing cells; hits give high values; LV-AA mutant CHT in HEK293 cells; High affinity choline transporter 1 (Homo sapiens), Q9GZV3;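 active = initial fluorescence not abnormally high and integrated response B-score, plate-corrected, over 3 SD above library mean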
# Target sequence (Q9GZV3 whole entry, looked up): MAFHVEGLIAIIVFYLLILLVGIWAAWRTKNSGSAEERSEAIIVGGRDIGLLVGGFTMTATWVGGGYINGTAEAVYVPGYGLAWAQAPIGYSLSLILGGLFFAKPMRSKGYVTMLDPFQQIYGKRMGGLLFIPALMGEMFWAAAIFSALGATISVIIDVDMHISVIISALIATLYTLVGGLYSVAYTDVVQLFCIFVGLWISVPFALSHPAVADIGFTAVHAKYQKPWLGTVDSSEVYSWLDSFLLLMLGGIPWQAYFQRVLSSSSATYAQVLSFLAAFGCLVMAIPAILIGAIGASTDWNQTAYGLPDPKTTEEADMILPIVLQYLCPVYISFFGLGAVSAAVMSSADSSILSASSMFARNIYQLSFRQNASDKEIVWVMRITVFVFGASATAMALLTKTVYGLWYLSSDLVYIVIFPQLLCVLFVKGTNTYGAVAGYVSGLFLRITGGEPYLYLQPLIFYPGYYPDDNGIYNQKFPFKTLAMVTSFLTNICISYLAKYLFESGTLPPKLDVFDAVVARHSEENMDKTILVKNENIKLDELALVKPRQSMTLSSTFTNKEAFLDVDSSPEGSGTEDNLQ
# PHOSPHO1 block = PubChem AID 1565 | 290,000 compounds, 1.1% hits | inhibition, % at 13.3 µM | recombinant PHOSPHO1, absorbance phosphatase assay | Phosphoethanolamine/phosphocholine phosphatase (Homo sapiens), Q8TCT1; in the data active = inhibition above about 60%
# CHT inh = inhibitors of human choline transporter CHT. High affinity choline transporter 1 (Homo sapiens), Q9GZV3. CHT-expressing cells, membrane potential dye, choline response; hits give low values. B-score at 10 µM. 310,000 compounds, 0.86% hits;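 active = B-score over 3 SD under the library average, and starting fluorescence ratio not unusually high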;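 note: choline stimulus applied at its EC90 after an EC20 pre-addition; B-score computed on integrated fluorescence ratio after choline addition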
# HSF1 inhib = HSF1 inhibitors in luciferase reporter cells, primary screen, cell-based, NIH3T3, luminescence; NIH3T3-HGL HSE-luciferase, MG132-induced, luminescence 8 h; hits give low values; activity change, negative = inhibition, % at 7.5 µM (by protocol); 300,000 compounds, 0.77% hits;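 active = more than half of replicate wells show activity change below -50%, luminescence cut by over half; inconclusive = some wells, but at most half, below -50%; inactive = no replicate well below -50%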;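 note: luciferase reports HSF-1 transcriptional activity via heat shock element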
# CHT activ conf = CHT activators, confirmation, cell-based, membrane potential dye, duplicate. shares compounds with CHT PAM. CHT-expressing cells, membrane potential dye fluorescence (FDSS); % of choline EC20–EC90 response window; HEK293 expressing CHT LV-AA mutant; choline added at its EC20. activation, % at 10 µM. 2,500 compounds, 91% hits. AID 504833, 2011;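 active = primary screen active, with duplicate mean activation above negative control mean plus 3 SD, cut at about 11% in these data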
# HEK293 MP dye = membrane potential response in parental HEK293 cells, counter-screen for CHT activator project, cell-based, membrane potential dye. shares compounds with CHT PAM. membrane potential dye fluorescence (FDSS); measured after EC20 choline addition. ratio readout change at 10 µM, hits read low. 2,500 compounds, 62% hits;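 active = duplicate-averaged ratio beyond 3 SD from buffer wells, up or down, though filed actives are nearly all decreases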
# Hits are given with their value; n = inactive; u = inconclusive; x = no result shown. In the library only some 4.9% were active in any assay of this set; here they are far more common.
SMILES,HSF-1 act,Hep lipid drop,CHT PAM,PHOSPHO1 block,CHT inh,HSF1 inhib,CHT activ conf,HEK293 MP dye
COc1cccc(/C=N/n2cncn2)c1OCC#N,n,n,6.37,n,n,n,n,n
CC(=O)N1CCN(C2=Nc3cccc4cccc2c34)CC1,n,x,9.8,n,n,n,52,-77
CN(C)CC(CCCCC(CN(C)C)C(=O)c1ccccc1)C(=O)c1ccccc1 (configuration not stated),n,n,8.37,n,n,n,29.2,n
CC(=O)n1cc(/C=N/NC(=O)c2ccccc2Cl)c2ccccc21,n,x,n,n,n,n,x,x
CC(CCc1ccccc1)NC(=O)C(=O)NCc1ccccc1 (configuration not stated),n,n,n,n,n,n,x,x
Cc1ccc(CNC(=O)C2CCC(=O)N(CCc3ccccc3)C2)s1 (configuration not stated),n,n,n,n,n,n,x,x
CCn1cc(Cl)c(C(=O)Nc2nc3ccccc3n2CCN2CCCCC2)n1,n,x,9.6,n,n,n,53,-67
O=[N+]([O-])c1ccc(S(=O)(=O)Nc2ccc(-c3ccc(N4CCCC4)nn3)cc2)cc1,n,x,n,x,n,n,15.1,n
Cn1c(NC(=O)/C=C/c2ccccc2)cc(=O)n(C)c1=O,n,n,n,n,n,n,x,x
Cc1ccc(NN2C(=O)C=CC2=O)cc1,n,n,n,n,n,n,x,x
c1ccc2c(c1)N1CCN=C1N2CCN1CCCCC1,n,x,9.78,n,n,n,79.7,-80.4
CNc1cc(C)nc(N2CCOCC2)n1,n,n,n,n,n,n,53,-43
CCOC1=NS(=O)(=O)c2ccccc21,n,n,n,n,n,n,x,x
CCCCOCCCNS(=O)(=O)Cc1ccccc1,n,x,n,n,n,n,x,x
CCc1ccc(S(=O)(=O)Nc2cc3c(cc2N2CCOCC2)n(C)c(=O)c(=O)n3C)cc1,n,n,7.23,n,n,n,55.5,-46.7
Nc1nonc1C(=O)NCCNCc1ccccc1OCc1ccccc1F,n,x,6.3,n,n,n,16,n
CCc1c(C#N)c(SCc2c(C)noc2C)nc2c1C(=O)CC(C)(C)C2,n,n,n,n,n,n,x,x
Cc1noc(C)c1S(=O)(=O)Nc1ccc(C(=O)Nc2ccc(OC(F)(F)F)cc2)cc1,n,n,n,n,n,n,x,x
NS(=O)(=O)c1ccc(CCNC(=O)C2(S(=O)(=O)c3ccc(Cl)cc3)CC2)cc1,n,x,n,n,n,n,x,x
CCCn1c(=O)c(C(=O)NCc2cccnc2)c(O)c2ccccc21,n,x,n,n,n,n,x,x
C[C@@H]1CC=C[C@H]2[C@H]1C(=O)N(Cc1ccccc1)[C@H]2c1cccc([N+](=O)[O-])c1,n,n,6.3,n,n,n,26,n
CC(CC(=O)N(CCC1=CCCCC1)c1c(N)n(Cc2ccccc2)c(=O)[nH]c1=O)c1ccccc1 (configuration not stated),n,x,n,x,n,n,x,x
CC1Cc2cc(/C=C3/SC(N4CCC(C(N)=O)CC4)=NC3=O)ccc2O1 (configuration not stated),n,n,n,n,n,n,x,x
CCOC(=O)C(=O)Nc1ccc(S(=O)(=O)N2CCOCC2)cc1OC,n,n,n,n,n,n,x,x
COc1ccc(NCc2nc3ccccc3n2CCOc2ccccc2)cc1,n,n,6.4,n,n,n,24,n
SMILES,HSF-1 act,Hep lipid drop,CHT PAM,PHOSPHO1 block,CHT inh,HSF1 inhib,CHT activ conf,HEK293 MP dye
CCn1cnc2cc(NCc3ccncc3)ccc21,n,n,n,n,n,n,49.3,-37.6
CC(C)CCC1(C)NC(=O)N(CC(=O)c2ccc[nH]2)C1=O (configuration not stated),n,x,n,x,n,n,x,x
COC(=O)c1ccc(OCCN2C3=NCCN3c3ccccc32)cc1,n,n,n,n,n,n,17.1,-40.5
NC(N)=N/N=C/c1ccc2cccc(OCc3ccccc3)c2n1,n,n,6.3,n,n,n,14,n
CCCSc1nc2cc(OC)c(OC)cc2c(=N)n1CCCN1CCOCC1,n,n,6.5,n,n,n,53,-40
S=c1[nH]nc(-c2ccccn2)n1/N=C/c1ccco1,n,n,n,n,n,n,x,x
COc1ccc(CCNc2nc(-c3ccc(NC(C)=O)cc3)cs2)cc1OC,n,n,n,n,n,n,x,x
C(=N\NC1=NCCN1)/c1ccncc1,n,n,6.4,n,n,n,54,-54
Cn1c(=O)c(=O)n(C)c2cc(N3CCCCC3)c(NS(=O)(=O)c3ccc([N+](=O)[O-])cc3)cc21,n,n,10.3,n,n,n,51.6,-47.4
O=C(Nc1cccc(-c2nc3ccccc3s2)c1)C1=COCCO1,n,n,n,n,n,n,x,x
O=C(COC(=O)c1cccs1)c1ccccc1,n,x,n,n,n,n,x,x
CCOC(=O)c1ccc([N+](=O)[O-])c(CS(=O)(=O)c2ccc(Cl)cc2)c1,n,n,n,n,n,n,x,x
Cc1noc(C)c1S(=O)(=O)Nc1cccc(CO)c1,n,n,n,n,n,n,x,x
COc1cc(C(=O)c2c(C)c(CCC#N)n3ccccc23)cc(OC)c1OC,n,n,n,n,n,n,x,x
O=[N+]([O-])c1ccc(Cl)c(-c2ccc(/C=N/n3cnnc3)o2)c1,n,n,n,n,n,n,39,-51
CC1(C)CC(N2CCCC2)=CC(=[N+]2CCCC2)C1,n,n,8.6,n,n,n,58,-34
Cc1cc(/C=N\NC(=O)CC(=O)NC2CCCCC2)c(C)n1-c1cccc(Cl)c1Cl,n,n,12.3,n,n,n,22.6,n
Cc1cc(Nc2cccc([N+](=O)[O-])c2)c2cccc(C)c2n1,n,n,n,n,n,n,42,-52
CCOC(=O)NC(=O)c1cn(CCN(C)C)c(=O)[nH]c1=O,n,n,n,n,n,n,x,x
COc1ccc(N2CCc3c(C)nc4c(OC)cccc4c32)cc1,n,n,n,n,n,n,33,-56
CC(C)CC[n+]1ccccc1/C=C/c1ccc(N(C)C)cc1,n,n,12,n,n,n,60,n
